ChEMBL document CHEMBL1142636 (2000)
Calls of active or inactive are those of the source.

What was measured:
Assay type in all cases: functional
Hs-578T = test: Growth inhibition of human HS578T cells
MDA-MB-231 = test: Growth inhibition of human MDA-MB-231 cells
MCF7 = test: Growth inhibition of human MCF7 cells
DU-145 = test: Growth inhibition of human DU145 cells
PC-3 = test: Growth inhibition of human PC3 cells
UO-31 = test: Growth inhibition of human UO31 cells
Method in brief: (§1)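 Tested at the NCI in its human disease-oriented in vitro screen of 60 tumour cell lines, following the Monks et al. methods. Activity is expressed as GI50, given as log molar values.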

TK-10 = test: Growth inhibition of human TK10 cells; method in brief: as §1
SN12C = test: Growth inhibition of human SN12C cells; method in brief: as §1
RXF 393 = test: Growth inhibition of human […] cells
CAKI-1 = test: Growth inhibition of human CAKI1 cells
ACHN = test: Growth inhibition of human ACHN cells
A498 = test: Growth inhibition of human A498 cells
786-0 = test: Growth inhibition of human 786-0 cells
SK-OV-3 = test: Growth inhibition of human SK-OV-3 cells; method in brief: as §1
OVACR8 = test: Growth inhibition of human OVACR8 cells
OVACR5 = test: Growth inhibition of human OVACR5 cells
OVACR4 = test: Growth inhibition of human OVACR4 cells
OVACR3 = test: Growth inhibition of human […] cells
IGROV-1 = test: Growth inhibition of human IGROV1 cells
UACC-62 = test: Growth inhibition of human UACC62 cells; method in brief: as §1
UACC-257 = test: Growth inhibition of human UACC257 cells; method in brief: as §1
SK-MEL-5 = test: Growth inhibition of human SK-MEL-5 cells; method in brief: as §1
SK-MEL-28 = test: Growth inhibition of human SK-MEL-28 cells; method in brief: as §1
SK-MEL-2 = test: Growth inhibition of human SK-MEL-2 cells; method in brief: as §1
M19-MEL = test: Growth inhibition of human M19-MEL cells
M14 = test: Growth inhibition of human M14 cells
Malme-3M = test: Growth inhibition of human MALME-3M cells
LOX IMVI = test: Growth inhibition of human LOX IMVI cells
XF498 = test: Growth inhibition of human XF498 cells; method in brief: as §1
U-251 = test: Growth inhibition of human U251 cells; method in brief: as §1
SNB-75 = test: Growth inhibition of human SNB75 cells; method in brief: as §1
SNB-19 = test: Growth inhibition of human SNB19 cells; method in brief: as §1
SF-539 = test: Growth inhibition of human SF539 cells; method in brief: as §1
SF-295 = test: Growth inhibition of human SF295 cells; method in brief: as §1
SF-268 = test: Growth inhibition of human SF268 cells; method in brief: as §1
SW-620 = test: Growth inhibition of human SW620 cells; method in brief: as §1
KM-20L2 = test: Growth inhibition of human KM20L2 cells
KM12 = test: Growth inhibition of human KM12 cells
HT-29 = test: Growth inhibition of human HT29 cells
HCT-15 = test: Growth inhibition of human HCT15 cells
HCT-116 = test: Growth inhibition of human HCT116 cells
HCC 2998 = test: Growth inhibition of human HCC2998 cells
DLD-1 = test: Growth inhibition of human DLD1 cells
COLO 205 = test: Growth inhibition of human COLO205 cells
DMS-273 = test: Growth inhibition of human DMS273 cells
DMS144 = test: Growth inhibition of human DMS144 cells
LXFL 529 = test: Growth inhibition of human LXFL529 cells
NCI-H522 = test: Growth inhibition of human NCI-H522 cells
NCI-H460 = test: Growth inhibition of human NCI-H460 cells
NCI-H322M = test: Growth inhibition of human NCI-H322M cells
NCI-H23 = test: Growth inhibition of human NCI-H23 cells
NCI-H226 = test: Growth inhibition of human NCI-H226 cells
HOP-92 = test: Growth inhibition of human HOP92 cells
HOP-62 = test: Growth inhibition of human HOP62 cells
HOP-18 = test: Growth inhibition of human HOP18 cells
EKVX = test: Growth inhibition of human EKVX cells
A549 = test: Growth inhibition of human A549 cells
SR = test: Growth inhibition of human SR cells; method in brief: as §1
RPMI8266 = test: Growth inhibition of human RPMI8266 cells
MOLT-4 = test: Growth inhibition of human MOLT4 cells
K562 = test: Growth inhibition of human K562 cells
HL-60(TB) = test: Growth inhibition of human HL60(TB) cells
CCRF-CEM = test: Growth inhibition of human CCRF-CEM cells
MDA-MB-435 = test: Growth inhibition of human MDA-MB-435 cells
MDA-N = test: Growth inhibition of human MDA-N cells
BT-549 = test: Growth inhibition of human BT549 cells
T47D = test: Growth inhibition of human T47D cells; method in brief: as §1
NCI/ADR-RES = test: Growth inhibition of human MCF7/ADR-RES cells

Measured: Activity

COc1cc(Cn2c3ccccc3c3cc(C)c4c(c32)C=CC(C)(CCC=C(C)C)O4)cc2c1[nH]c1ccccc12 (stereo unspecified)
inactive: all assays above

Cc1cc2c([nH]c3ccccc32)c2c1OC(C)(C)[C@H]1[C@H]3CC(C)(C)Oc4c(C)cc5c6ccccc6n(c5c43)[C@@H]21
inactive: all assays above
